Data published in article PMC6424611 (Journal of molecular biology, 2019).
Where no end group is shown, it is not given here. [ ]: non-standard residue; d: D form. The star is where a group is joined. Biotin = O=C1N[C@H]2[C@H](CS[C@H]2CCCCC(=O)*)N1; TTDS = NCCCOCCOCCOCCCNC(=O)CCC(=O)*; pS = N[C@@H](COP(=O)(O)O)C(=O)O

Assays:
[1] = tested on: SHROOM2 PDZ; test: holdup assay; format: binding, human; conditions: ~4 μM PDZ
Method in brief: (§1)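 Automated holdup against N-terminally biotinylated (TTDS linker) RSK1 725–735 peptides, unphosphorylated and phosphorylated, in triplicate. PDZome v2 clones were codon-optimized and expressed in E. coli, with soluble lysate adjusted to ~4 μM. BI is the PDZ fraction depleted from the fluid phase.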

[2] = tested on: MAGI3-2 PDZ; test: holdup assay; format: binding, human; conditions: fraction of PDZ depleted; ~4 μM PDZ; biotinylated RSK1_725–735; triplicates
Method in brief: (§2)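 Automated holdup in triplicate measured biotinylated (N-terminal TTDS linker) RSK1 725–735 peptides, unphosphorylated or phosphorylated, against E. coli-expressed PDZome v2 domains. Soluble lysate was adjusted to ~4 μM, giving 255 domains for the unphosphorylated and 252 for the phosphorylated peptide. Binding intensity (BI) is the fraction of PDZ depleted from the fluid phase. BI 0.2 was the high-confidence threshold.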

[3] = biological target: T1, PDZD7-3 PDZ (Homo sapiens, UniProt Q9H5P4); test: holdup assay; format: binding; conditions: ~4 μM PDZ
T1 sequence (Q9H5P4 862-934 limits assumed): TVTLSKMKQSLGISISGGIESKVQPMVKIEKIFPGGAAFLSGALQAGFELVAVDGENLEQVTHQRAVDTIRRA
Method in brief: as §1

[4] = biological target: T2, MAST2 PDZ (Homo sapiens, UniProt Q6P0Q8); test: holdup assay; format: binding; conditions: ~4 μM PDZ
T2 sequence (Q6P0Q8 1104-1192 limits assumed): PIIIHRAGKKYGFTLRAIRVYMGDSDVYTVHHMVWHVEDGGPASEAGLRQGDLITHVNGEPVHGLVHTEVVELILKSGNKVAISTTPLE
Method in brief: as §1

[5] = tested on: GRID2IP-1 PDZ; test: holdup assay; format: binding, human; conditions: ~4 μM PDZ
Method in brief: as §1

[6] = biological target: T3, PDZRN3-1 PDZ (Homo sapiens, UniProt Q9UPQ7); test: holdup assay; format: binding; conditions: ~4 μM PDZ
T3 sequence (Q9UPQ7 249-339 limits assumed): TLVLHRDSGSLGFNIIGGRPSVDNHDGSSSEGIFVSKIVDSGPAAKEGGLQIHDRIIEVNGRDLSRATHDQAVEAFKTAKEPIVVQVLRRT
Method in brief: as §1

[7] = biological target: T4, ARHGEF12 PDZ (Homo sapiens, UniProt Q9NZN5); test: holdup assay; format: binding; conditions: ~4 μM PDZ
T4 sequence (Q9NZN5 72-151 limits assumed): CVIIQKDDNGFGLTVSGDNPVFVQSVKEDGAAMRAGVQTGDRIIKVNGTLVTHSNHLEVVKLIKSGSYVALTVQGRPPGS
Method in brief: as §1

[8] = biological target: T5, MAST1 PDZ (Homo sapiens, UniProt Q9Y2H9); test: holdup assay; format: binding; conditions: ~4 μM PDZ
T5 sequence (Q9Y2H9 967-1055 limits assumed): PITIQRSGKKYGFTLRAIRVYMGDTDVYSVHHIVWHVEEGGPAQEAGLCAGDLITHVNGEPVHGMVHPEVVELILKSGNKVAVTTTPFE
Method in brief: as §1

[9] = tested on: PPP1R9A PDZ; test: holdup assay; format: binding, human; conditions: ~4 μM PDZ
Method in brief: as §1

[10] = tested on: GRASP PDZ; test: holdup assay; format: binding, human; conditions: ~4 μM PDZ
Method in brief: as §1

[11] = tested on: human PDZ domains (PDZome); test: holdup assay, PDZome-binding profile
Method in brief: as §2

[12] = tested on: LAP2 PDZ; test: holdup assay; format: binding, human; conditions: fraction of PDZ depleted; ~4 μM PDZ; biotinylated RSK1_725–735; triplicates
Method in brief: as §1

[13] = biological target: GOPC PDZ (Homo sapiens, UniProt Q9HD26); test: holdup assay; format: binding; conditions: fraction of PDZ depleted; ~4 μM PDZ; biotinylated RSK1_725–735; triplicates
[14] = tested on: SHANK3 PDZ; test: holdup assay; format: binding, human; conditions: ~4 μM PDZ
Method in brief: as §1

[15] = tested on: GORASP1 PDZ; test: holdup assay; format: binding, human; conditions: ~4 μM PDZ
Method in brief: as §1

[16] = biological target: MAGI2-2 PDZ (Homo sapiens, UniProt Q86UL8); test: holdup assay; format: binding; conditions: ~4 μM PDZ
Sequence of MAGI2-2 PDZ (Q86UL8 426-510 limits assumed): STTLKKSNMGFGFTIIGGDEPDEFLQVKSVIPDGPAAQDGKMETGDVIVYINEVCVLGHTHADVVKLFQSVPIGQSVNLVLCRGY
Method in brief: as §1

[17] = tested on: NHERF2-2 PDZ; test: holdup assay; format: binding, human; conditions: ~4 μM PDZ
Method in brief: as §1

[18] = tested on: LNX1 −3 PDZ; test: holdup assay; format: binding, human; conditions: ~4 μM PDZ
Method in brief: as §1

[19] = biological target: T6, PARD3B-1 PDZ (Homo sapiens, UniProt Q8TEW8); test: holdup assay; format: binding; conditions: fraction of PDZ depleted; ~4 μM PDZ; biotinylated RSK1_725–735; triplicates
T6 sequence (Q8TEW8 201-289 limits assumed): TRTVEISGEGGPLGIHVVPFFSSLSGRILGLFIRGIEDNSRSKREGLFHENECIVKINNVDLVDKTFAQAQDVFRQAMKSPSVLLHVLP
Method in brief: as §2

[20] = biological target: T7, SYNJ2BP PDZ (Homo sapiens, UniProt P57105); test: holdup assay; format: binding; conditions: fraction of PDZ depleted; ~4 μM PDZ; biotinylated RSK1_725–735; triplicates
T7 sequence (P57105 13-100 limits assumed): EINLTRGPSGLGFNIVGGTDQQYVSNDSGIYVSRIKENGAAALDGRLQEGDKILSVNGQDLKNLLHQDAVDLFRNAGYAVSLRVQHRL
Method in brief: as §1

[21] = tested on: SCRIB-3 PDZ; test: holdup assay, updated analysis; format: binding, human; conditions: weak partner; automated computational protocol
Method in brief: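 The same triplicate holdup datasets (biotinylated RSK1 725–735, unphosphorylated and phosphorylated, vs ~4 μM PDZome lysates) were re-analysed with an updated automated computational protocol. This gave alternative BI values, reported as supplemental values alongside the conventional analysis.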

[22] = biological target: T8, SNTG2 PDZ (Homo sapiens, UniProt Q9NY99); test: holdup assay; format: binding; conditions: fraction of PDZ depleted; ~4 μM PDZ; biotinylated RSK1_725–735; triplicates
T8 sequence (Q9NY99 73-156 limits assumed): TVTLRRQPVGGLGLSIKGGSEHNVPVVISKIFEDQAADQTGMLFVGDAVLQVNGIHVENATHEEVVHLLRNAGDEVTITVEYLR
Method in brief: as §1

[23] = tested on: DLG4-2 PDZ; test: holdup assay; format: binding, human; conditions: fraction of PDZ depleted; ~4 μM PDZ; biotinylated RSK1_725–735; triplicates
[24] = biological target: GRID2IP-2 PDZ (Homo sapiens, UniProt A4D2P6); test: holdup assay; format: binding; conditions: fraction of PDZ depleted; ~4 μM PDZ; biotinylated RSK1_725–735; triplicates
Sequence of GRID2IP-2 PDZ (A4D2P6 279-356 limits assumed): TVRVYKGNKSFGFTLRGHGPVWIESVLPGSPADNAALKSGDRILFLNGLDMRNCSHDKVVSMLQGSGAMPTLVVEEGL
Method in brief: as §2

[25] = biological target: MAGI1-2 PDZ (Homo sapiens, UniProt Q96QZ7); test: holdup assay; format: binding
Sequence of MAGI1-2 PDZ (Q96QZ7 472-554 limits assumed): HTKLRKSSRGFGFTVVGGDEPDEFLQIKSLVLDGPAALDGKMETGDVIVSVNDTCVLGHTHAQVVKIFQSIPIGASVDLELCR
Method in brief: as §1

[26] = biological target: SNX27 PDZ (Homo sapiens, UniProt Q96L92); test: holdup assay; format: binding; conditions: fraction of PDZ depleted; ~4 μM PDZ; biotinylated RSK1_725–735; triplicates
[27] = fraction of PDZ depleted, biotinylated RSK1_725–735, triplicates
[28] = read-out: KD, estimated, from BI, estimated 17 μM peptide
[29] = BI threshold 0.2, compared to the unphosphorylated peptide

How did the “binding intensity (BI)” value [1, 27] turn out when “phosphorylated RSK1 peptide: RSK1 C-terminal PBM peptide phosphorylated at position −3; same constructs as the unphosphorylated ({Biotin-TTDS}-RRVRKLP[pS]TTL)” was run?
Its value is 0.21 ± 0.01.

And the Kd [1, 28]?
Its Kd is 60.8 µM.

What about the “binding intensity (BI)” value [2] of the same substance?
The value was 0.28 ± 0.06.

And the “binding intensity (BI)” value [3, 27]?
The value was 0.15 ± 0.03.

What about the Kd [3, 28] of the same substance?
Its Kd is 92.9 µM.

What about the “binding intensity (BI)” value [4, 27] of the same substance?
Its value is 0.23 ± 0.03.

What about the Kd [4, 28] of the same substance?
Its Kd is 53.8 µM.

What about the “binding intensity (BI)” value [5, 27] of the same substance?
Its value is 0.24 ± 0.01.

And the Kd [5, 28]?
The Kd was 50.8 µM.

And the “binding intensity (BI)” value [6, 27]?
Its value is 0.45 ± 0.01.

What about the Kd [6, 28] of the same substance?
Its Kd is 18.6 µM.

What about the “binding intensity (BI)” value [7, 27] of the same substance?
Its value is 0.05 ± 0.05.

What about the Kd [7, 28] of the same substance?
Its Kd is greater than 100 µM.

What about the “binding intensity (BI)” value [8, 27] of the same substance?
Its value is 0.08 ± 0.03.

And the Kd [8, 28]?
Its Kd is greater than 100 µM.

And the “binding intensity (BI)” value [9, 27]?
The value was 0.33 ± 0.02.

And the Kd [9, 28]?
Its Kd is 31.8 µM.

And the “binding intensity (BI)” value [10, 27]?
The value was 0.04 ± 0.01.

What about the Kd [10, 28] of the same substance?
The Kd was greater than 100 µM.

What about the “number of detectable binders lost” value [11, 29] of the same substance?
Its value is 12.

What about the “number of new binders gained” value [11, 29] of the same substance?
Its value is 10.

What about the “average BI” value ([11]; PDZome profile) of the same substance?
Its value is 0.33.

What about the “maximal BI” value ([11]; PDZome profile) of the same substance?
The value was 0.54.

What about the “binding intensity (BI)” value [12] of the same substance?
Its value is 0.28 ± 0.01.

What about the “binding intensity (BI)” value [13] of the same substance?
Its value is 0.25 ± 0.10.

And the “binding intensity (BI)” value [14, 27]?
The value was 0.07 ± 0.01.

And the Kd [14, 28]?
The Kd was greater than 100 µM.

What about the “binding intensity (BI)” value [15, 27] of the same substance?
Its value is 0.23 ± 0.03.

And the Kd [15, 28]?
The Kd was 53.8 µM.

And the “binding intensity (BI)” value [16, 27]?
Its value is 0.23 ± 0.03.

What about the Kd [16, 28] of the same substance?
The Kd was 53.8 µM.

And the “binding intensity (BI)” value [17, 27]?
The value was 0.07 ± 0.05.

What about the Kd [17, 28] of the same substance?
Its Kd is greater than 100 µM.

What about the “binding intensity (BI)” value [18, 27] of the same substance?
Its value is 0.24 ± 0.07.

And the Kd [18, 28]?
Its Kd is 50.8 µM.

What about the “binding intensity (BI)” value [19] of the same substance?
Its value is 0.31 ± 0.02.

And the “binding intensity (BI)” value [20]?
The value was 0.54 ± 0.03.

And the “interaction partner by updated analysis” value [21]?
The value was “new partners”.

And the “binding intensity (BI)” value [22]?
The value was 0.52 ± 0.05.

What about the “binding intensity (BI)” value [23] of the same substance?
The value was 0.25 ± 0.02.

What about the “binding intensity (BI)” value [24] of the same substance?
The value was 0.00 ± 0.01.

What about the “binding intensity (BI)” value ([25]; fraction of PDZ depleted, ~4 μM PDZ, biotinylated RSK1_725–735, triplicates) of the same substance?
Its value is 0.15 ± 0.02.

And the “down regulation of interaction by phosphorylation” value ([25]; holdup, phosphorylated vs unphosphorylated)?
The value was “a factor of five”.

What about the Kd ([25]; read-out: KD, estimated, from BI, estimated 17 μM peptide, ~4 μM PDZ) of the same substance?
The Kd was 92.9 µM.

And the “binding intensity (BI)” value [26]?
Its value is 0.47 ± 0.02.
